Only some compounds are listed: those with a hit (about 2.9% of all), similar ones and a draw of the others.
HEK293 NFkB inh: inhibitors of PMA/ionomycin-induced NF-kB reporter, primary screen, antigen receptor NF-kB inhibitor project, cell-based, HEK-293 luciferase reporter, luminescence; 62,000 compounds, 0.21% hits; HEK-293 NF-kB luciferase reporter; inhibition, % at 3 µM;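 active = inhibition above the mean of all tested compounds plus 3 SD, cut at about 40% in these data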;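 note: 0% = stimulated DMSO wells and 100% = 10 µM reference inhibitor 5653914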
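System – HEK-293 cells with stable firefly luciferase reporter driven by four HIV NF-kB elements · Doses – one dose, 3 µM · Schedule – 1 h compound pre-incubation, 16 h PMA/ionomycin at 37 °C · Technique – luminescence from luciferase substrate reagent · Measure – percent inhibition normalized per plate to DMSO and reference-inhibitor controls · Replicates – tested once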
MT1-MMP txn act: MT1-MMP promoter reporter activation – cell-based, luciferase luminescence, primary screen; HT1080 MT1-MMP promoter luciferase reporter, overnight; stronger effect = higher value; activation factor at 10 µM; 86,000 compounds, 0.16% hits; AID 750, 2007;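 active = activation factor of at least 2 for MT1-MMP transcription at 10 µM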
RORa activator: activators of orphan receptor RORA, primary screen, cell-based, luminescence; activation, % at 10 µM; CHO-K1 Gal4-RORA LBD luciferase reporter; percent increase over mock-subtracted basal signal; Nuclear receptor ROR-alpha (Homo sapiens), P35398; 65,000 compounds, 1.5% hits;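 active = activation above the mean of all tested compounds plus 3 SD, cut at about 49% in these data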;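 note: 0% = DMSO-treated RORA cells and 100% = added signal equal to DMSO minus mock-transfected cells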
Target sequence (P35398 whole entry, looked up, the tested form may be a part): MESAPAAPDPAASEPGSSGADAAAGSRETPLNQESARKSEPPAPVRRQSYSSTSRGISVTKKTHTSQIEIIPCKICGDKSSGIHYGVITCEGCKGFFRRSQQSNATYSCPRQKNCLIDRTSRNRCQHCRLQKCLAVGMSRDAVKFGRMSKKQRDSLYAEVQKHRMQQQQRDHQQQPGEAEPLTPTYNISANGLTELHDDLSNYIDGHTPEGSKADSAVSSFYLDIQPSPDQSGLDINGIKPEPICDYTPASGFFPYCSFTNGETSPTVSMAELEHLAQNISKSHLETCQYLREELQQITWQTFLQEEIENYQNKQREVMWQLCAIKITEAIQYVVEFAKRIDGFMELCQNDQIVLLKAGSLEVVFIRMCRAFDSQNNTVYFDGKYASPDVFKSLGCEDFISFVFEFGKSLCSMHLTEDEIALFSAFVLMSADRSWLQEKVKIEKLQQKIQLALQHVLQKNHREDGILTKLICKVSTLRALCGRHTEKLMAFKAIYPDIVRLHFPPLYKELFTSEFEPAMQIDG
Jurkat tox 60K: cytotoxicity toward Jurkat T cells, primary screen, cytotoxicity control, cell-based, Jurkat E6.1, 60K MLSMR library. inhibition, % at 4 µM. 56,000 compounds, 1.2% hits. Jurkat E6.1 viability, ATP luminescence, 48 h;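 active = inhibition above the mean inhibition of all tested compounds plus 3 SD, cut at about 28% in these data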
SF-1 act: activators of human SF-1, primary screen, cell-based, CHO-K1, Gal4-SF-1 LBD, luciferase luminescence | 65,000 compounds, 1.9% hits | CHO-K1 Gal4-SF-1 LBD luciferase reporter; % increase over DMSO SF-1-specific signal | Steroidogenic factor 1 (Homo sapiens), Q13285 | activation, % at 10 µM | AID 522, 2006;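 active = activation above the mean activation of all tested compounds plus 3 SD, cut at about 50% in these data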
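Test system: CHO-K1 cells co-transfected with Gal4 DBD–human SF-1 LBD, 5xGal4 luciferase reporter. Quantity: 4,000 cells per well. Compound: 10 µM only. Incubation: compound added 1 h post-seeding, 20 h exposure at 37 °C, 5% CO2. Detection: SteadyLite luciferase luminescence. Replication: one test per compound.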
An asterisk follows results filed as active.

`O=C(Nc1ccc(N2CCOCC2)cc1)c1cc2ccccc2o1` gave HEK293 NFkB inh -20, MT1-MMP txn act 1.6, RORa activator 74*, Jurkat tox 60K 5 and SF-1 act 47.
For CC(C)COc1ccc(-c2nnc(-c3ccncc3)o2)cc1 the results were HEK293 NFkB inh -29, MT1-MMP txn act 1.8, RORa activator 33, Jurkat tox 60K 3 and SF-1 act 85*.
For Cc1ccc2cc(CN(Cc3ccco3)C(=O)c3cccs3)c(=O)[nH]c2c1 the results were HEK293 NFkB inh 10, MT1-MMP txn act 0.8, RORa activator 76*, Jurkat tox 60K 92* and SF-1 act 45.
For COc1ccc(NC(=O)N(CCN2CCCC2)Cc2cc3cc(OC)c(OC)cc3[nH]c2=O)cc1 the results were HEK293 NFkB inh 6, MT1-MMP txn act 1.1, RORa activator -9, Jurkat tox 60K 8 and SF-1 act -9.
For CCc1nc2oc3cc(OC)ccc3c(=O)c2c(=O)n1-c1ccccc1 the results were HEK293 NFkB inh 0, MT1-MMP txn act 1.2, RORa activator 24, Jurkat tox 60K -4 and SF-1 act 8.
`Nc1ccc(C(=O)OCc2nc3c(ccc4ccccc43)[nH]2)cc1` gave MT1-MMP txn act 2.5*.
`COC(=O)Nc1ccc(OCc2ccccc2)cc1` gave HEK293 NFkB inh -14, MT1-MMP txn act 1.2, RORa activator 32, Jurkat tox 60K 9 and SF-1 act 72*.
CN(C(=O)c1ccc(Cl)cc1)C1=CCCCC1CCC#N (stereo not drawn) was read as HEK293 NFkB inh 13, MT1-MMP txn act 1, RORa activator -10, Jurkat tox 60K 0 and SF-1 act -1.
Screening Cc1c(NC(=O)Cn2cnc3c(=O)n(C)c(=O)n(C)c32)cccc1-c1nc2ccccc2o1 returned HEK293 NFkB inh -3, MT1-MMP txn act 0.9, RORa activator -11, Jurkat tox 60K 1 and SF-1 act -5.
COc1cccc(C2=N/C(=C\N(C)C)C(=O)O2)c1 was read as HEK293 NFkB inh -2, MT1-MMP txn act 1.4, RORa activator 71*, Jurkat tox 60K 1 and SF-1 act 26.
CCCn1c(NC(=O)C2CCN(S(=O)(=O)c3cccs3)CC2)nc2ccccc21 was read as HEK293 NFkB inh 10, MT1-MMP txn act 1, RORa activator 8, Jurkat tox 60K 84* and SF-1 act -20.
Brc1ccc(-c2nnc3n2C2(CCCC2)Cc2ccccc2-3)o1 was read as MT1-MMP txn act 1.1.
Screening O=C(Nc1ccc(SC(F)F)cc1)c1ccc2nccnc2c1 returned HEK293 NFkB inh -3, MT1-MMP txn act 1.8, RORa activator -24, Jurkat tox 60K 32* and SF-1 act -18.
CCOc1ccc2nc(SCC(=O)c3ccc(Cl)s3)sc2c1 was read as MT1-MMP txn act 1.2.
For O=C(c1cc(-c2cccs2)on1)N1CCOCC1 the results were HEK293 NFkB inh -20, MT1-MMP txn act 1.3, RORa activator 51*, Jurkat tox 60K -2 and SF-1 act 48.
For COC(=O)C1(CC(C)C)C=CCN1C(=O)c1ccccc1 (stereo not drawn) the results were MT1-MMP txn act 1.
Screening COc1cc(NC(=O)c2cc3c(C)nc4ccccc4c3o2)cc(OC)c1OC returned HEK293 NFkB inh 17, MT1-MMP txn act 1.2, RORa activator -11, Jurkat tox 60K 5 and SF-1 act 5.
`O=C(Nc1cccc(F)c1)c1ccc2c(c1)OCO2` gave HEK293 NFkB inh -25, MT1-MMP txn act 1.1, RORa activator 31, Jurkat tox 60K -5 and SF-1 act 62*.
For Cc1ccccc1Oc1ccc(Oc2ccccc2C)nn1 the results were HEK293 NFkB inh -6, MT1-MMP txn act 1.3, RORa activator 40, Jurkat tox 60K 4 and SF-1 act 37.
CCOC(=O)c1sc2nc(NC(=O)c3cccs3)sc2c1C was read as HEK293 NFkB inh -4, MT1-MMP txn act 1.3, RORa activator 60*, Jurkat tox 60K -4 and SF-1 act 48.
For Cc1sc2ncnc(N3CCN(c4ncccn4)CC3)c2c1C the results were HEK293 NFkB inh 14, MT1-MMP txn act 1.6, RORa activator -16, Jurkat tox 60K 8 and SF-1 act -14.
For COCCOc1nc2c(c(=O)n(C)c(=O)n2C)n1Cc1cccc(OC)c1 the results were MT1-MMP txn act 1.
For O=C(NCCN1C(=O)C2C3C=CC(C3)C2C1=O)Nc1ccccc1 (stereo not drawn) the results were HEK293 NFkB inh -8, MT1-MMP txn act 1.1, RORa activator 16, Jurkat tox 60K -5 and SF-1 act -3.
For O=c1c2c3c(sc2nc2n1CCCCC2)CCCCC3 the results were HEK293 NFkB inh -19, MT1-MMP txn act 1.5, RORa activator 55*, Jurkat tox 60K 1 and SF-1 act 42.
COc1cc2cc(CN(Cc3nnnn3Cc3ccccc3)CC3CCCO3)c(=O)[nH]c2cc1OC (stereo not drawn) was read as HEK293 NFkB inh 15, MT1-MMP txn act 1, RORa activator -20 and SF-1 act 0.
`COc1ccc(NC(=O)C2CC(=O)OC2(C)C)cc1` (stereo not drawn) gave HEK293 NFkB inh 7, MT1-MMP txn act 1, RORa activator -11, Jurkat tox 60K -4 and SF-1 act -9.
